Measurements taken from ChEMBL document CHEMBL1143400, “A diarylquinoline drug active on the ATP synthase of Mycobacterium tuberculosis” (Science, 2005).

Columns and labels:
[1] = tested on: Mycobacterium tuberculosis; assay: Antimycobacterial activity against Mycobacterium tuberculosis H37Rv infected Swiss mouse assessed as reduction of bacterial count in lungs at 100 mg/kg 5 times weekly for 4 weeks; type: functional
Method in brief: (§1)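 Nonestablished infection model in mice. Oral dosing began the day after inoculation, given 5 times per week for 4 weeks; one 12.5 mg/kg group was dosed once weekly. Mice were killed on day 28 and lung and spleen CFU counted, with untreated controls taken at day 1. Means ± SD; pairwise comparisons by Bonferroni's method.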

[2] = tested on: Mus musculus; assay: Toxicity in Mycobacterium tuberculosis H37Rv infected Swiss mouse at 25 mg/kg 5 times weekly for 4 weeks; type: organism-based; set-up: dose 25 mg/kg; details: in vivo, 672 h
[3] = tested on: Mus musculus; assay: Toxicity in Mycobacterium tuberculosis H37Rv infected Swiss mouse at 100 mg/kg 5 times weekly for 4 weeks; type: organism-based; set-up: dose 100 mg/kg; details: in vivo, 672 h
[4] = tested on: Mus musculus; assay: Toxicity in Mycobacterium tuberculosis H37Rv infected Swiss mouse at 12.5 mg/kg 5 times weekly for 4 weeks; type: organism-based; set-up: dose 12.5 mg/kg; details: in vivo, 672 h
[5] = tested on: Mycobacterium tuberculosis; assay: Antimycobacterial activity against Mycobacterium tuberculosis H37Rv infected Swiss mouse assessed as spleen weight at 50 mg/kg 5 times weekly for 4 weeks; type: functional
[6] = tested on: Mycobacterium tuberculosis; assay: Antimycobacterial activity against Mycobacterium tuberculosis H37Rv infected Swiss mouse assessed as spleen weight at 100 mg/kg 5 times weekly for 4 weeks; type: functional
[7] = tested on: Mycobacterium tuberculosis; assay: Antimycobacterial activity against Mycobacterium tuberculosis H37Rv infected Swiss mouse assessed as reduction of bacterial count in spleen at 100 mg/kg 5 times weekly for 4 weeks; type: functional; method in brief: as §1
[8] = tested on: Mycobacterium tuberculosis; assay: Antimycobacterial activity against Mycobacterium tuberculosis H37Rv infected Swiss mouse assessed as reduction of bacterial count in lungs at 75 mg/kg 5 times weekly for 4 weeks; type: functional; method in brief: as §1
[9] = tested on: Mycobacterium tuberculosis; assay: Antimycobacterial activity against Mycobacterium tuberculosis H37Rv infected Swiss mouse assessed as reduction of bacterial count in spleen at 75 mg/kg 5 times weekly for 4 weeks; type: functional; method in brief: as §1
[10] = tested on: Mycobacterium tuberculosis; assay: Antimycobacterial activity against Mycobacterium tuberculosis H37Rv infected Swiss mouse assessed as reduction of bacterial count in spleen at 50 mg/kg 5 times weekly for 4 weeks; type: functional; method in brief: as §1
[11] = tested on: Mus musculus; assay: Toxicity in Mycobacterium tuberculosis H37Rv infected Swiss mouse at 75 mg/kg 5 times weekly for 4 weeks; type: organism-based; set-up: dose 75 mg/kg; details: in vivo, 672 h
[12] = tested on: Mus musculus; assay: Toxicity in Mycobacterium tuberculosis H37Rv infected Swiss mouse at 50 mg/kg 5 times weekly for 4 weeks; type: organism-based; set-up: dose 50 mg/kg; details: in vivo, 672 h
[13] = tested on: Mycobacterium tuberculosis; assay: Antimycobacterial activity against Mycobacterium tuberculosis H37Rv infected Swiss mouse assessed as spleen weight at 75 mg/kg 5 times weekly for 4 weeks; type: functional
[14] = tested on: Mycobacterium tuberculosis; assay: Antimycobacterial activity against Mycobacterium tuberculosis H37Rv infected Swiss mouse assessed as reduction of bacterial count in lungs at 50 mg/kg 5 times weekly for 4 weeks; type: functional; method in brief: as §1
[15] = tested on: Mycobacterium tuberculosis; assay: Antimycobacterial activity against Mycobacterium tuberculosis H37Rv infected Swiss mouse assessed as reduction of bacterial count in spleen at 10 mg/kg after 12 days infection weekly 5 times for 1 month; type: functional
[16] = tested on: Mycobacterium tuberculosis; assay: Antimycobacterial activity against Mycobacterium tuberculosis H37Rv infected Swiss mouse assessed as reduction of bacterial count in lungs at 10 mg/kg after 12 days infection weekly 5 times for 1 month; type: functional
Method in brief: (§2)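 Established infection model in mice. Treatment started 12 to 14 days after inoculation, given 5 times per week. Mice were killed on day 12 just before treatment, on day 42 (1 month of therapy) and on day 70 (2 months), and lung CFU counted. Means ± SD; pairwise comparisons by Bonferroni's method.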

[17] = tested on: Mycobacterium tuberculosis; assay: Antimycobacterial activity against Mycobacterium tuberculosis H37Rv infected Swiss mouse assessed as reduction of bacterial count in lungs at 10 mg/kg after 12 days of infection weekly 5 times for 8 weeks; type: functional; method in brief: as §2
[18] = tested on: Plasma; assay: Drug level in human plasma; type: ADME, cell-free
[19] = tested on: Mycobacterium tuberculosis; assay: Antimycobacterial activity against Mycobacterium tuberculosis H37Rv infected Swiss mouse assessed as spleen weight at 10 mg/kg after 12 days infection weekly 5 times for 1 month; type: functional
[20] = tested on: Mycobacterium tuberculosis; assay: Antimycobacterial activity against Mycobacterium tuberculosis H37Rv infected Swiss mouse assessed as spleen weight at 10 mg/kg after 12 days of infection weekly 5 times for 8 weeks; type: functional
[21] = tested on: Mycobacterium tuberculosis; assay: Antimycobacterial activity against Mycobacterium tuberculosis H37Rv infected Swiss mouse assessed as spleen weight at 25 mg/kg 5 times weekly for 4 weeks; type: functional
[22] = tested on: Mycobacterium tuberculosis; assay: Antimycobacterial activity against Mycobacterium tuberculosis H37Rv infected Swiss mouse assessed as reduction of bacterial count in spleen at 25 mg/kg 5 times weekly for 4 weeks; type: functional; method in brief: as §1
[23] = tested on: Mycobacterium tuberculosis; assay: Antimycobacterial activity against Mycobacterium tuberculosis H37Rv infected Swiss mouse assessed as reduction of bacterial count in lungs at 25 mg/kg 5 times weekly for 4 weeks; type: functional; method in brief: as §1

With `COc1nc2ccc(Br)cc2cc1[C@@H](c1ccccc1)[C@@](O)(CCN(C)C)c1ccccc1` the log10cfu [1] was 6.1, the Activity [2] was “Non-toxic” and the Activity [3] was “Non-toxic”. The Activity [4] was “Non-toxic”, the Activity [5] was 410 mg and the Activity [6] was 424 mg. It also gave a log10cfu [7] of 5.68, a log10cfu [8] of 6.03 and a log10cfu [9] of 5.72. The log10cfu [10] was 5.78, the Activity [11] was “Non-toxic” and the Activity [12] was “Non-toxic”. The Activity [13] was 390 mg and the log10cfu [14] was 6.4.
`CO[C@H]1/C=C/O[C@@]2(C)Oc3c(C)c(O)c4c(O)c(c(/C=N/N5CCN(C)CC5)c(O)c4c3C2=O)NC(=O)/C(C)=C\C=C\[C@H](C)[C@H](O)[C@@H](C)[C@@H](O)[C@@H](C)[C@H](OC(C)=O)[C@@H]1C` [RIFAMPIN] was tested, and the log10cfu [15] was 4.72, the log10cfu [16] was 4.05 and the log10cfu [17] was 1.89. The Drug uptake [18] was under 0.001 µg/mL, the Activity [19] was 466 mg and the Activity [20] was 391 mg.
Compound `NNC(=O)c1ccncc1` [ISONIAZID] has an Activity [21] of 185 mg, a log10cfu [22] of 3.05 mg and a log10cfu [23] of 1.75 mg.
`COc1nc2ccc(Br)cc2cc1[C@@H](c1ccccc1)[C@@](O)(CCN(C)C)c1cccc(F)c1` showed a log10cfu [1] of 3.63, an Activity [5] of 278 mg and an Activity [6] of 206 mg. It also gave a log10cfu [7] of 3.63, a log10cfu [8] of 4.32 and a log10cfu [9] of 4.04. For the same compound, the log10cfu [10] was 4.68, the Activity [13] was 197 mg and the log10cfu [14] was 5.2.
